Measurements from different studies.
Protocols differ between the studies behind these lines.
NTRK3: NT-3 growth factor receptor (NTRK3, Homo sapiens, UniProt Q16288)
TNKS: Poly [ADP-ribose] polymerase tankyrase-1 (TNKS, Homo sapiens, UniProt O95271)

target | test | system | conditions | inhibition [%] | Compound
RAC-alpha serine/threonine-protein kinase (AKT1, Homo sapiens, UniProt P31749) | enzyme activity, inhibitor, FRET |  | 1 µM | 5 | CN(C)C1CCN(CC#Cc2nn(C3CCCC3)c3nc(NCc4ccccc4)ncc23)C1 (stereo not drawn)
PSMB6/PSMB5/PSMB7 (Homo sapiens, UniProt P28072+P28074+Q99436) | enzyme activity in cells, inhibitor | MCF7 | 20 µg/mL | 67 | COC(=O)c1c(O)ccc(O)c1C(=O)c1c(O)cc2c(c1O)[C@@H]1C=C[C@@]3(C2)[C@@H](OC(C)=O)c2cc(C)cc(O)c2C(=O)C3(O)C1=O (stereo partly drawn)
Histone-lysine N-methyltransferase SMYD3 (SMYD3, Homo sapiens, UniProt Q9H7B4) | enzyme activity, inhibitor |  | 1 µM | 13 | CCN(c1cc(C#CCN2CCOCC2)cc(C(=O)NCc2c(C)cc(C)[nH]c2=O)c1C)[C@H]1CC[C@H](N(C)CCOC)CC1
NTRK3 | enzyme activity, inhibitor, FRET |  | 1 µM | 17.3 | O=C(Nc1ccc(OC(F)(F)F)cc1)Nc1cccc(C(=O)Nc2ccc3[nH]ncc3c2)c1
Dual specificity mitogen-activated protein kinase kinase 7 (MAP2K7, Homo sapiens, UniProt O14733) | enzyme activity, inhibitor |  | 0.3 µM | 9 | CNC(=O)c1cc(Oc2ccc(NC(=O)Nc3ccc(Cl)c(C(F)(F)F)c3)cc2)ccn1
TNKS | enzyme activity, inhibitor |  | 0.1 µM | 3 | Cc1ccc(C)c(NC(=O)CSc2nnc(Cc3cc(=O)[nH]c(=O)[nH]3)n2-c2ccc(Cl)cc2)c1
Prothrombin (Rattus norvegicus, UniProt P18292) | enzyme activity, inhibitor |  | 200 µg/mL | 92 | CC1=C(/C=C/C(C)=C/C=C/C(C)=C/C(=O)O)C(C)(C)CCC1
TNKS | enzyme activity, inhibitor |  | 10 µM | 7 | Ic1cccc2cnccc12
Cathepsin E (CTSE, Homo sapiens, UniProt P14091) | enzyme activity, inhibitor |  | 10 µM | 86 | C[C@H]1C[C@@H](N2C(=N)N[C@](C)(c3cccc(Nc4ccc(C5CC5)nc4)c3Cl)CC2=O)CCO1
Methylcytosine dioxygenase TET2 (Mus musculus, UniProt Q4JK59) | enzyme activity, inhibitor |  | 50 mM | 83 | O=C(O)CC[C@@H](O)C(=O)O
NTRK3 | enzyme activity, inhibitor, FRET |  | 1 µM | 17.3 | O=C(Nc1ccc2[nH]ncc2c1)c1cccc(NC(=S)Nc2ccc(C(F)(F)F)cc2)c1
C-X-C chemokine receptor type 4 (CXCR4, Homo sapiens, UniProt P61073) | calcium signal, antagonist | U87.CD4.CXCR4 | 4 µM | 11 | OCc1cc(C(O)CNCCCCCCOCCCCc2ccccc2)ccc1O (stereo not drawn)
